This is an account of results in ChEMBL document CHEMBL1938372, “Design and synthesis of conformationally constrained inhibitors of non-nucleoside reverse transcriptase” (J Med Chem, 2011).

≈ marks a conversion by molar mass, not a printed value. Calls of active or inactive are those of the source. Some results are limits rather than exact numbers.

The nature of data set [1]: Volume of distribution in Beagle dog at 2 mg/kg, po and 0.5 mg/kg, iv. The data set is classed as ADME, organism-based, Canis lupus familiaris. The conditions noted are these: in vivo. In a few lines: (§1)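 PK in Sprague-Dawley rats (iv solution in DMSO via an indwelling jugular cannula, or oral suspension in aqueous methylcellulose/Methocel) and beagle dogs (iv and oral given crossover, same vehicles). Plasma levels by LC-MS. F from oral versus iv dose-normalized AUC. Average of at least two animals; rat values within 25% of the mean.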

The subject of data set [2] is Human immunodeficiency virus. Briefly: Antiviral activity against Human immunodeficiency virus harboring reverse transcriptase Y188L mutant assessed as inhibition of viral replication. The data set is classed as functional, organism-based. A digest of the protocol: (§2)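 Phenosense cell culture assay against a panel of clinically derived RT mutant viruses in the presence of 10% FBS. IC50 is the compound concentration blocking 50% of viral replication. Each value is the average of two determinations.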

A short description of data set [3]: Inhibition of Human immunodeficiency virus reverse transcriptase by SPA assay.
Data set [4] in a line: Bioavailability in Beagle dog at 2 mg/kg, po and 0.5 mg/kg, iv. Format: ADME, organism-based, Canis lupus familiaris. Particulars: in vivo. A digest of the protocol:
as §1

The test system of data set [5] is Human immunodeficiency virus. Briefly: Antiviral activity against wild type Human immunodeficiency virus assessed as inhibition of viral replication. Format: functional, organism-based.
A short description of data set [6]: Half life in Beagle dog at 2 mg/kg, po and 0.5 mg/kg, iv. The data set is classed as ADME, organism-based, Canis lupus familiaris. Particulars: in vivo. In a few lines: as §1
Data set [7] has as its system Human immunodeficiency virus. Briefly: Antiviral activity against Human immunodeficiency virus harboring reverse transcriptase K103N/Y181C/G190A triple mutant assessed as inhibition of viral replication. Format: functional, organism-based. A digest of the protocol: as §2
The test system of data set [8] is Rattus norvegicus. Briefly: Dose normalised AUC in Sprague-Dawley rat at 10 mg/kg, po by LC-MS analysis. Format: ADME, organism-based. On the set-up: dose 10 mg/kg, route oral. The conditions noted are these: in vivo. A digest of the protocol: as §1
The subject of data set [9] is Human immunodeficiency virus. Briefly: Antiviral activity against Human immunodeficiency virus harboring reverse transcriptase Y181C mutant assessed as inhibition of viral replication. The data set is classed as functional, organism-based. In a few lines: as §2
The test system of data set [10] is Human immunodeficiency virus. Briefly: Antiviral activity against Human immunodeficiency virus harboring reverse transcriptase G190S mutant assessed as inhibition of viral replication. Format: functional, organism-based. A digest of the protocol:
as §2

The test system of data set [11] is Human immunodeficiency virus. Briefly: Antiviral activity against multidrug-resistant Human immunodeficiency virus assessed as inhibition of viral replication. The data set is classed as functional, organism-based. In a few lines:
as §2

Data set [12] relates to Human immunodeficiency virus. Briefly: Antiviral activity against Human immunodeficiency virus harboring reverse transcriptase K103N/P225H double mutant assessed as inhibition of viral replication. Format: functional, organism-based. A digest of the protocol: as §2
Data set [13] deals with Human immunodeficiency virus. Briefly: Antiviral activity against Human immunodeficiency virus expressing reverse transcriptase K103N mutant infected in human MT4 cells by p24 antigen assay in the presence of 10% FBS. The data set is classed as functional. Particulars: Human immunodeficiency virus 1, MT4; read-out: CIC95. In a few lines:
(§3)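 Antiviral spread assay in MT-4 human T-lymphoid cells kept in RPMI 1640 with 10% FBS. Value is the CIC95, the concentration inhibiting virus replication by >95%. Reported as the geometric mean of at least two determinations, all within 2-fold of the mean. Cytotoxicity was checked up to the assay upper limit of 8.3 μM.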

The nature of data set [14]: Bioavailability in Sprague-Dawley rat at 10 mg/kg, po and 2 mg/kg, iv. The data set is classed as ADME, organism-based. The conditions noted are these: in vivo. In a few lines:
as §1

Data set [15] can be described thus: Plasma clearance in Beagle dog at 2 mg/kg, po and 0.5 mg/kg, iv. The data set is classed as ADME, organism-based, Canis lupus familiaris. A digest of the protocol:
as §1

Data set [16] is described as follows: Volume of distribution in Sprague-Dawley rat at 10 mg/kg, po and 2 mg/kg, iv. Format: ADME, organism-based. Particulars: in vivo. A digest of the protocol:
as §1

In data set [17] the test system is Human immunodeficiency virus. Briefly: Antiviral activity against Human immunodeficiency virus harboring reverse transcriptase L100l mutant assessed as inhibition of viral replication. The data set is classed as functional, organism-based. A digest of the protocol:
as §2

Data set [18] is described as follows: Half life in Sprague-Dawley rat at 10 mg/kg, po and 2 mg/kg, iv. Particulars: in vivo. The data set is classed as ADME, organism-based. In a few lines:
as §1

A short description of data set [19]: Solubility of the compound in water at pH 2. Format: physicochemical. A digest of the protocol:
(§4)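 Water solubility of the solid compound measured at pH 2 and at pH 7.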

The subject of data set [20] is Human immunodeficiency virus. Briefly: Antiviral activity against Human immunodeficiency virus expressing wild type reverse transcriptase infected in human MT4 cells by p24 antigen assay in the presence of 10% FBS. Format: functional. The conditions noted are these: Human immunodeficiency virus 1, MT4; read-out: CIC95. In a few lines: (§5)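 MT-4 human T-lymphoid cells in RPMI 1640 with either 10% FBS or 50% NHS; CIC95 taken as the concentration inhibiting virus spread/replication by >95%. Geometric mean of at least two determinations, individual values within 2-fold; SEM given when ≥3 determinations.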

Data set [21] has as its system Human immunodeficiency virus. Briefly: Antiviral activity against Human immunodeficiency virus harboring reverse transcriptase V106A/G190A/F227L triple mutant assessed as inhibition of viral replication. The data set is classed as functional, organism-based. In a few lines:
as §2

Data set [22] concerns Canis familiaris. Briefly: Dose normalised AUC in Beagle dog at 2 mg/kg, po by LC-MS analysis. The data set is classed as ADME, organism-based, Canis lupus familiaris. Details: dose 2 mg/kg, route oral. The conditions noted are these: in vivo. A digest of the protocol: as §1
A short description of data set [23]: Solubility of the compound in water at pH 7. The data set is classed as physicochemical. A digest of the protocol: as §4
In data set [24] the test system is Human immunodeficiency virus. Briefly: Antiviral activity against Human immunodeficiency virus harboring reverse transcriptase K103N mutant assessed as inhibition of viral replication. The data set is classed as functional, organism-based. A digest of the protocol:
as §2

In data set [25] the test system is Human immunodeficiency virus. Briefly: Antiviral activity against Human immunodeficiency virus harboring reverse transcriptase K101E/G190A double mutant assessed as inhibition of viral replication. The data set is classed as functional, organism-based. In a few lines:
as §2

The target in data set [26] is Human immunodeficiency virus type 1 reverse transcriptase (Human immunodeficiency virus 1, UniProt Q72547, Y181C). Briefly: Inhibition of Human immunodeficiency virus reverse transcriptase Y181C mutant by SPA assay. In a few lines:
(§6)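 Recombinant HIV-1 RT polymerase scintillation proximity assay run with mutant enzyme, reported as Ki (nM). Values are geometric means of at least two determinations, each within 2-fold of the mean; SEM is given where there were ≥3 determinations.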

For data set [27], the system named is Human immunodeficiency virus. Briefly: Antiviral activity against Human immunodeficiency virus harboring reverse transcriptase K101E/Y181C/G190A triple mutant assessed as inhibition of viral replication. Format: functional, organism-based. In a few lines:
as §2

For data set [28], the system named is Human immunodeficiency virus. Briefly: Antiviral activity against Human immunodeficiency virus harboring reverse transcriptase G190A mutant assessed as inhibition of viral replication. The data set is classed as functional, organism-based. In a few lines: as §2
Data set [29] relates to Human immunodeficiency virus. Briefly: Antiviral activity against Human immunodeficiency virus expressing wild type reverse transcriptase infected in human MT4 cells by p24 antigen assay in the presence of 50% normal human serum. Format: functional. The conditions noted are these: Human immunodeficiency virus 1, MT4; read-out: CIC95. A digest of the protocol: as §5
The nature of data set [30]: Plasma clearance in Sprague-Dawley rat at 10 mg/kg, po and 2 mg/kg, iv. The data set is classed as ADME, organism-based. A digest of the protocol:
as §1

Data set [31] has as its system MT4. Briefly: Cytotoxicity against human MT4 cells up to 8.3 uM. Format: cell-based. In a few lines:
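MT-4 cells in RPMI 1640 with 10% FBS or 50% NHS, run alongside the antiviral CIC95 assay; cytotoxicity checked up to the assay upper limit of 8.3 μM.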

Data set [32] addresses Human immunodeficiency virus type 1 reverse transcriptase (Human immunodeficiency virus 1, UniProt Q72547, K103N). Briefly: Inhibition of Human immunodeficiency virus reverse transcriptase K103N mutant by SPA assay. A digest of the protocol: as §6
The test system of data set [33] is Human immunodeficiency virus. Briefly: Antiviral activity against Human immunodeficiency virus expressing reverse transcriptase Y181C mutant infected in human MT4 cells by p24 antigen assay in the presence of 10% FBS. Particulars: Human immunodeficiency virus 1, MT4; read-out: CIC95. The data set is classed as functional. In a few lines:
as §3

The test system of data set [34] is Human immunodeficiency virus. Briefly: Antiviral activity against Human immunodeficiency virus harboring reverse transcriptase L100l/K103N/P225P/H triple mutant assessed as inhibition of viral replication. The data set is classed as functional, organism-based. A digest of the protocol: as §2
In data set [35] the test system is Canis familiaris. Briefly: Dose normalised AUC in Beagle dog at 1 mg/kg, po by LC-MS analysis. Format: ADME, organism-based, Canis lupus familiaris. On the set-up: dose 1 mg/kg, route oral. The conditions noted are these: in vivo. A digest of the protocol: as §1
Data set [36] in a line: Bioavailability in Beagle dog at 1 mg/kg, po and 0.25 mg/kg, iv. The data set is classed as ADME, organism-based, Canis lupus familiaris. The conditions noted are these: in vivo. A digest of the protocol:
as §1

For data set [37], the system named is Canis familiaris. Briefly: Dose normalised AUC in Beagle dog at 10 mg/kg, po by LC-MS analysis. The conditions noted are these: in vivo. Details: dose 10 mg/kg, route oral. The data set is classed as ADME, organism-based, Canis lupus familiaris. A digest of the protocol:
as §1

Usually Ki stands for the equilibrium dissociation constant of an inhibitor or competing ligand from its target. What is called bioavailability is dose-corrected exposure relative to a reference, in per cent. As usually defined, the half-life is the time needed for the level to fall by half in the phase considered. Read a low half-life as fast loss. For orientation: solubility means the concentration that dissolves in the medium under given conditions. Consider `N#Cc1cc(Cl)cc(Oc2c(Cl)ccc3c2cnn3Cc2n[nH]c3nc(N)ccc23)c1`, for which the Vd in [1] amounted to 2 L/kg; in [16] it was 2.5 L/kg. Further, the inhibition entry in data set [2] and in data set [21] was “inactive” throughout. Further, the values for the Ki in data set [3], in data set [26] and in data set [32] were 0.61 nM, 1.9 nM and 1.7 nM, respectively. The bioavailability in [4] was determined as 32%; in data set [14], 39%. Besides, the inhibition entry in [5], in data set [7], in [9], in data set [10], in data set [11] and in data set [12] was “Active” each time. In addition, the inhibition entry in data set [17], in data set [24], in [25], in data set [27], in data set [28] and in [34] was “Active” throughout. In addition, the results for the half-life in data set [6] and in [18] were 2.8 h and 6.3 h, respectively. Further, the results for the AUC/dose in data set [8] and in data set [22] were 3.64 µM·h and 1.33 µM·h, respectively. Further, the IC95 in [13] worked out at 9.7 nM; in [20], 4.1 nM; in [29], 43 nM; in [33], 68 nM. Moreover, the clearance in data set [15] is 7.6 mL/min/kg; in data set [30], 4.7 mL/min/kg. For the same compound, the solubility in [19] is 40 µg/mL (≈ 88.8 µM); in data set [23] it was less than 0.1 µg/mL. Moreover, the Activity result in data set [31] was “Non-toxic”.
Consider `N#Cc1cc(Cl)cc(Oc2cc(OCc3n[nH]c4ncccc34)ccc2Cl)c1`, for which the Ki was determined as 0.12 nM in [3], 0.23 nM in data set [26] and 0.22 nM in data set [32]. The AUC/dose turned out to be 0.1 µM·h in data set [8] and 0.14 µM·h in data set [35]. The IC95 stood at 15 nM in [13], 10 nM in [20], 52 nM in data set [29] and 22 nM in data set [33]. For the same compound, the bioavailability in [14] worked out at 7.5%; in data set [36], 3%. The same compound registered a solubility in data set [19] of less than 0.1 µg/mL. In [31], the Activity entry is listed as “Non-toxic”.
Consider `N#Cc1cc(Cl)cc(Oc2cc(OCc3n[nH]c4nc(N)ccc34)ccc2Cl)c1`, for which the inhibition entry in data set [2] and in [21] was “inactive” throughout. The affinity in [3] corresponds to a Ki of 0.2 nM. For the same compound, the inhibition result in data set [5], in [7], in [9], in data set [10], in [11] and in [12] was “Active” throughout. Also, the inhibition entry in [17], in [24], in data set [25], in data set [27], in [28] and in [34] was “Active” in each case. For the same compound, the AUC/dose was 2.3 µM·h in [8] and 3.1 µM·h in data set [37]. The IC95 is 12 nM in data set [13], 4.9 nM in data set [20], 26 nM in data set [29] and 27 nM in data set [33]. Moreover, the Activity entry in data set [31] is recorded as “Non-toxic”.
